Shown are actives, neighbours in structure and some others; about 1.5% of the full set was active somewhere.
CCR6 antagonist: CCR6 receptor antagonists, primary screen, cell-based, CHO-K1, luminescence, beta-arrestin, uHTS | CHO-K1 CCR6 PathHunter beta-arrestin, CCL20-stimulated | 0.49% of 340,000 active | C-C chemokine receptor type 6 (Homo sapiens), P51684 | inhibition, % at 20 µM;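 active = compounds whose inhibition of the agonist-driven luminescence signal at 20 µM reaches about 50%, limit read from the data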;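 also: cells stimulated with CCL20 at 14 nM final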
EBI2 antag: EBI2 receptor antagonists, beta-arrestin recruitment, primary screen, cell-based, luminescence, 7a,25-OHC stimulation, uHTS | AID 651636, 2012 | inhibition, % at 5 µM | 7a,25-OHC stimulated | G-protein coupled receptor 183 (Homo sapiens), P32249 | 0.81% of 360,000 active; in the data active = inhibition above about 38%;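 also: enzyme fragment complementation signal reports receptor beta-arrestin coupling in cells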
CXCR6 block: CXCR6 receptor inhibitors, primary screen, cell-based, beta-arrestin, luminescence, CHO-K1 PathHunter, 1536-well; inhibition, % at 20 µM; C-X-C chemokine receptor type 6 (Homo sapiens), O00574; AID 602244, 2012; 0.36% of 360,000 active; in the data active = inhibition above about 34%, passing the limit was not always enough;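 also: antagonist mode with CXCL16 agonist at 10 nM final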
APJ agonist: agonists of human apelin receptor APJ, primary screen, CHO-K1 cells, PathHunter beta-arrestin, luminescence | P35414 | 0% DMSO wells, 100% apelin | activation, % at 20 µM | 0.11% of 330,000 active | AID 2520, 2010;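 active = activation more than six SD over the plate average, tested at 20 µM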
Target sequence (P35414 whole entry, looked up): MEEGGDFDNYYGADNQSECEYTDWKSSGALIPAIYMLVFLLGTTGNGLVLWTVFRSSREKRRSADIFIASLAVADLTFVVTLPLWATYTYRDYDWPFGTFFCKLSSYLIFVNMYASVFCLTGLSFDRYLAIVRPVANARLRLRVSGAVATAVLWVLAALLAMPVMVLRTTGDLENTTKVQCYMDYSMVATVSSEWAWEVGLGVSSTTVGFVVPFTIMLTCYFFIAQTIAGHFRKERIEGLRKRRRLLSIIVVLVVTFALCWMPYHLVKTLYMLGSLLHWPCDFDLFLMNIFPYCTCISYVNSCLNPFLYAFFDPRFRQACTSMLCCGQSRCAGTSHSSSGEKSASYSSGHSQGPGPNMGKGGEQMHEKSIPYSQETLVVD
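Assay system: CHO-K1 APJ beta-arrestin complementation cell line / Compound: single test compound dose, 20 µM final, 1% DMSO / Times: overnight seeding, 90 min compound at 25 °C, 1 h detection / Technique: beta-gal luminescence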
APJ antagonist: antagonists of human apelin receptor APJ, primary screen, CHO-K1 cells, beta-arrestin complementation, luminescence; inhibition, % at 20 µM; 0.32% of 330,000 active; AID 2521, 2010;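 active = inhibition above about 40% at 20 µM, limit read from the data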;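 also: cells challenged with 10 nM apelin-13 agonist together with compound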
EBI2 antag conf: EBI2 antagonist hit retest, beta-arrestin, confirmation, cell-based, single concentration, luminescence, 7a,25-OHC stimulation; shares compounds with EBI2 antag; 29% of 2,400 active; inhibition, % at 5 µM; 7a,25-OHC antagonism; AID 651997, 2013;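 active = inhibition of at least 50%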
EBI2 ag: EBI2 agonist activity of antagonist hits, confirmation, counter-screen for EBI2 antagonist project, cell-based, single concentration, agonist mode, luminescence | shares compounds with EBI2 antag | EBI2-expressing cells, 60 min; 0% vehicle, 100% 7α,25-dihydroxycholesterol control | activation, % at 5 µM | 2,400 tested, under 10 active | AID 652000, 2013;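 active = activation of at least 50%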
bGal counter: E. coli beta-galactosidase enzyme inhibition, confirmation, counter-screen for EBI2 antagonist project, biochemical, luminescence, single concentration; shares compounds with EBI2 antag; purified beta-galactosidase, luminescent Galacton Star, 15 min; inhibition, % at 5 µM; 1% of 2,400 active; AID 652176, 2013;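 active = replicate-average signal at least 3 plate SD below neutral wells, shown as high inhibition, flagging enzyme-inhibiting false positives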;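 also: higher means stronger loss of beta-gal luminescence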
Numbers stand for hits; - = inactive; . = no result shown.

SMILES | CCR6 antagonist | EBI2 antag | CXCR6 block | APJ agonist | APJ antagonist | EBI2 antag conf | EBI2 ag | bGal counter
O=c1c2c3nc4ccccc4nc3n(Cc3ccccc3)c2ncn1Cc1ccco1 | - | 51 | - | . | . | - | - | -
CSc1cccc(NC(N)=S)c1 | - | - | - | - | - | . | . | .
O=C(c1cc2ccccc2o1)N1CCN(S(=O)(=O)c2ccccc2)CC1 | - | 74.6 | - | - | - | - | - | -
CCOC(=O)c1cnc2ccc(OC)cc2c1Nc1ccc(N2CCN(C)CC2)cc1 | - | 41.1 | - | - | - | 53.3 | - | -
Nc1cc2c(cc1Cl)N(Cc1ccccc1)C(=O)CO2 | - | - | - | - | - | . | . | .
Cc1ccc(C(=O)NC(Cc2ccccc2C(F)(F)F)C(=O)O)cc1 (stereo not given) | - | - | - | . | . | . | . | .
CC(=O)C1=CCC(c2ccc(Cl)cc2)N(S(=O)(=O)c2ccccc2C)C1 (stereo not given) | . | - | - | . | . | . | . | .
CSc1cccc(NC(=O)/C=C/c2ccc(Cl)cc2)c1 | - | 59.0 | - | - | - | 68.1 | - | -
CCCCN1CC(=O)N2Cc3[nH]c4ccccc4c3C[C@H]2C1=O | - | - | - | - | - | . | . | .
CC1=C(C(=O)Nc2ccccn2)C(c2ccc(Cl)cc2)NC(=S)N1 (stereo not given) | - | - | - | - | - | . | . | .
O=C(Nc1ccccc1-c1ccccc1)c1ccc(Cl)c([N+](=O)[O-])c1 | - | 53.4 | - | - | - | - | - | -
O=C(COc1ccc(Br)cc1)c1ccc2c(c1)CCCC2 | - | 75.2 | - | - | - | - | - | -
CCCCNC(=O)C1(C)CCN1C(=O)c1ccc(OC)c(F)c1 (stereo not given) | . | - | - | . | . | . | . | .
CCCCn1c2ccc(C)cc2c2nnc(SCCN3CCCCC3)nc21 | - | 69.2 | - | - | - | - | - | -
O=[N+]([O-])c1ccc(-c2cnc3ccccc3n2)cc1 | - | - | - | - | - | . | . | .
CCCNC(=O)c1cc(C2CCCCN2S(=O)(=O)c2ccccc2)on1 (stereo not given) | . | - | - | . | . | . | . | .
O=C1CC2(CCN(C(=O)C3CC(=O)N(c4ccccc4)C3)CC2)Oc2ccccc21 (stereo not given) | - | 64.5 | - | - | - | - | - | -
COc1ccc(NC(=S)NC(=O)/C=C/c2ccccc2)cc1 | - | - | - | - | - | . | . | .
Cn1cnc([N+](=O)[O-])c1NC(C)(C)C | - | - | - | - | - | . | . | .
CC1(C)Oc2c(ccc(O)c2CN2CCOCC2)C2=C1CCCC2 | - | - | - | . | . | . | . | .
CC1(C(=O)NS(=O)(=O)c2cccs2)CCN1C(=O)c1ccco1 (stereo not given) | . | - | - | . | . | . | . | .
O=C(CN1CCN(C(=O)C2CCN(C(=O)/C=C/c3ccccc3)CC2)CC1)Nc1ccccc1Cl | - | 88 | - | - | - | 56 | - | -
CC(C)(C)CC(C)(C)NC(=O)CSCC(=O)Nc1ccc2ccccc2c1 | - | 70.8 | - | - | - | - | - | -
CC(=O)NCCOc1nc(N(C)C)nc(N2CCOCC2)n1 | - | - | - | - | - | . | . | .
Cc1ccc(S(=O)(=O)N2CCN(C(=O)c3cc(=O)c4ccccc4o3)CC2)cc1 | - | 46.1 | - | - | - | - | - | -
SMILES | CCR6 antagonist | EBI2 antag | CXCR6 block | APJ agonist | APJ antagonist | EBI2 antag conf | EBI2 ag | bGal counter
O=c1oc2cc(O[C@@H]3OC[C@@H](O)[C@H](O)[C@H]3O)ccc2c2ccccc12 | - | - | - | - | - | . | . | .
C#Cc1cccc(N2C(=O)C3C4C=CC(C3C2=O)C2C(=O)N(c3cccc(C#C)c3)C(=O)C42)c1 (stereo not given) | - | - | - | . | . | . | . | .
C#Cc1cccc(NC(=O)c2ccc3c(c2)C(=O)N(Cc2cccnc2)C3=O)c1 | - | 45 | - | - | - | - | - | -
O=C(NCCc1ccccc1)C1CCC(Cn2c(=O)c3ccccc3n(Cc3cccc(F)c3)c2=O)CC1 (stereo not given) | - | 61 | - | - | - | - | - | -
Cc1ccc(C(=O)O/N=C/c2c(N3CCOCC3)n(C)c3ccccc23)cc1 | - | - | - | - | - | . | . | .
CN(C)c1ccc(/C=C/c2cccc[n+]2[O-])cc1 | - | - | - | - | - | . | . | .
O=C(CCCOc1ccccc1)N1CCN(S(=O)(=O)c2cccc(F)c2)CC1 | - | - | - | - | - | . | . | .
Cc1ccc(S(=O)(=O)N2CCOCC2)cc1C(=O)NCCc1ccc(Cl)cc1 | - | - | - | - | - | . | . | .
Cc1cccc(OCC(=O)N2CCN(C(=O)c3ccc([N+](=O)[O-])cc3)CC2)c1 | - | 46.6 | - | - | - | - | - | -
CCC(=O)c1ccc(OCC(O)CN2CCOCC2)cc1 (stereo not given) | - | - | - | - | - | . | . | .
CCOC(=O)C1CCN(C(=O)c2cc3cc(Cl)ccc3[nH]2)CC1 | - | 89 | - | - | - | 67 | - | -
O=C(COc1ccccc1F)N1CCN(S(=O)(=O)/C=C/c2ccccc2)CC1 | - | 55 | - | - | - | - | - | -
COc1ccc(CNC(=O)N2CCN(S(=O)(=O)c3ccc(C)cc3C)CC2)cc1 | - | 63.3 | - | - | - | - | - | -
CC(C)C[C@@H](CN1CCC[C@@H]1CN1C(=S)NC[C@@H]1Cc1ccccc1)N1C[C@H](Cc2ccc(O)cc2)N(CCc2ccccc2)C1=S | . | 37 | - | . | . | - | - | -
Cc1ccc(O)c(N=Cc2cc(Cc3ccccc3)cc([N+](=O)[O-])c2O)c1 | - | - | - | - | - | . | . | .
